Laboratory results from paper PMC6970618 (Bioorganic & medicinal chemistry letters, 2018).
“Also recorded” adds a separate entry of the source. Like-named read-outs stand apart in the source and are kept apart here.

Tests used:
T. cruzi = T. cruzi cytostatic/cytocidal assay; assay type: cell-based, Trypanosoma cruzi; details: cytocidal versus cytostatic behaviour
TcCYP51 = TcCYP51 (Trypanosoma cruzi, UniProt Q7Z1V1); assay: TcCYP51 counter-screen; assay type: biochemical, T. cruzi; details: for TcCYP51 inhibition: result in words
Sequence of TcCYP51 (Q7Z1V1 whole entry): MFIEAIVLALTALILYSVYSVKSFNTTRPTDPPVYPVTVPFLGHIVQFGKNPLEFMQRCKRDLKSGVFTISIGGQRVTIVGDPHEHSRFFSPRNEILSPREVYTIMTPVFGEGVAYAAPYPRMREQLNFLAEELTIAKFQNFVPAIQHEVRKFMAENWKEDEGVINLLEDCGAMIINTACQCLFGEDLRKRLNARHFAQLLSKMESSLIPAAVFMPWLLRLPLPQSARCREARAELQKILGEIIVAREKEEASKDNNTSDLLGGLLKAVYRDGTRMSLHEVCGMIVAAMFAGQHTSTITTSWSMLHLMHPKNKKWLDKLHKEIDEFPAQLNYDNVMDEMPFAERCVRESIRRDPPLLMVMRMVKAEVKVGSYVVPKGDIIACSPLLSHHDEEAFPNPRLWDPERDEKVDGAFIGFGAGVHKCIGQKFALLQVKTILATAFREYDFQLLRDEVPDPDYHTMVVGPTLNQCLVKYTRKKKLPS

T. cruzi amastigotes = assay: Intracellular T. cruzi amastigote assay in Vero cells; assay type: cell-based, Trypanosoma cruzi; details: for EC50: Trypanosoma cruzi, Vero; for Tc pEC50: T. cruzi amastigote cultures in Vero cells, mean of three or more EC50 determinations ± standard deviation
Procedure, shortened: (§1)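 Intracellular T. cruzi amastigotes cultured in Vero host cells, with the host Vero cells read in parallel. pEC50 is the mean of independent EC50 determinations: three or more ± standard deviation, or for some compounds two ± range.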

Vero cells = assay: Host Vero cell toxicity counter-read of the amastigote assay; assay type: cell-based
Procedure, shortened: as §1

[1] = Intrinsic clearance in mouse liver microsomes; assay type: in vitro ADME; details: result in words
[2] = host Vero cells, mean of three or more EC50 determinations ± standard deviation

| TcCYP51 inhibition (TcCYP51) | SMILES | Cytocidal (T. cruzi) | EC50 (T. cruzi amastigotes; read-out: Tc pEC50 (converted)) | other results |
| --- | --- | --- | --- | --- |
|  | COc1cc(OC)cc(C(=O)Nc2ccc(Nc3nc(C)cc(N(C)C)n3)cc2)c1 [Compound 1] | cytocidal behavior |  | EC50 (TcCYP51): > 10000 nM; EC50 (T. cruzi amastigotes; read-out: pEC50 against T. cruzi parasites (converted)): 126 nM; Vero pEC50 (Vero cells; Table 2: host Vero cells, mean of two EC50 determinations ± range (1, 4b: ± standard deviation from > 2 determinations)): 5.2 ± 0.3; stability in mouse liver microsomes (MLM) [1]: stable |
| did not inhibit TcCYP51 | COc1cc(Nc2nc(C)cc(N(C)C)n2)ccc1F [Compound 4d] | cytocidal |  | Tc pEC50 (T. cruzi amastigotes): 6.4 ± 0.3; Vero pEC50 (Vero cells; [2]): 4.5 ± 0.1 |
|  | Cc1cc(N(C)C)nc(Nc2ccc(C(=O)N3CCCCC3)cc2)n1 [Compound 5a] |  | 2000 nM | toxicity against the host cells (Vero cells; at the top concentration tested (50 μM)): no toxicity |
| did not inhibit TcCYP51 | Cc1cc(N(C)C)nc(NCc2ccccc2)n1 [Compound 6a] | cytocidal | 3160 nM | Tc pEC50 (T. cruzi amastigotes): 5.5 ± 0.3; Vero pEC50 (Vero cells; [2]): < 4.3 |
|  | Cc1cc(N(C)C)nc(NC2CCN(C(=O)Cc3ccc(F)cc3F)CC2)n1 [Compound 6e] |  | 3160 nM |  |
| no activity versus TcCYP51 | COc1cc(OC)cc(C(=O)N[C@H]2CC[C@H](Nc3nc(C)cc(N(C)C)n3)CC2)c1 [Compound 8b] | cytocidal |  |  |
|  | COc1cc(Nc2nc(C)cc(N3CCCC3)n2)ccc1F [Compound 13b] |  | 316 nM |  |
|  | COc1cc(Nc2cc(C)nc(NCc3ccccc3)n2)ccc1F [Compound 17c] | cytostatic behavior; also recorded: no longer cytocidal | 79.4 nM |  |
|  | COc1cc(Nc2nc(C(C)C)cc(N(C)C)n2)ccc1F [Compound 18c] |  | 2000 nM |  |
|  | COc1cc(Nc2nc(C(=O)N3CCCC3)cc(N(C)C)n2)ccc1F [Compound 18e] |  | 31600 nM |  |
